Experimental data: ChEMBL document CHEMBL1158782, “Cytotoxic germacrane sesquiterpenes from the aerial parts of Santolina insularis” (J Nat Prod, 2005)

Assays:
[1] = Cytotoxicity against mouse peritoneal macrophages cells after 24 hrs by MTT assay; format: cell-based; conditions: Macrophage
Method in brief: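 Mouse cells harvested 4 days after intraperitoneal 10% thioglycollate, about 70% macrophages. Plated at 1 × 10^5/well and left to adhere for 3 h in DMEM with 10% FBS, 2 mM L-glutamine, 25 mM HEPES, antibiotics and 5 mM sodium pyruvate at 37 °C. Treated 24 h with compounds at 0.1-10 µg/mL. MTT (5 mg/mL) for 3 h, DMSO solubilization, OD490 read.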

Caco-2 = test: Cytotoxicity against human Caco-2 cells after 24 hrs by MTT assay; format: functional, cell-based; conditions: Caco-2, 24 h
Method in brief: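 Caco-2 cells kept in DMEM with 10% FBS, 25 mM HEPES, 100 U/mL penicillin and 100 µg/mL streptomycin at 37 °C under humidified 5% CO2. Seeded at 1 × 10^4/well for 48 h, then exposed to compounds (0.1-10 µg/mL) for 24 h. MTT (5 mg/mL) added for 3 h at 37 °C, formazan dissolved in DMSO, OD490 read. IC50 reported.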

For C=C1CC[C@@H](C(C)C)[C@@H](O)/C=C(\C)[C@H](O)CC1=O, the IC50 [1] was ≥ 10 µg/mL.

For C/C1=C\[C@H](O)C/C(C)=C/[C@H](O)[C@H](C(C)C)CC1, the IC50 [1] was ≥ 10 µg/mL.

With CC(=O)O[C@H]1/C=C(\C)CC[C@@H](C(C)C)[C@@H](O)[C@@H]2O[C@@]2(C)C1 the IC50 [1] was ≥ 10 µg/mL.

For C/C1=C/C[C@@H](C(C)C)[C@@H](O)[C@@H]2O[C@@]2(C)C[C@@H](O)[C@@H]1O, the IC50 [1] was ≥ 10 µg/mL and the IC50 (Caco-2) was 1100 nM.

For C=C1C[C@@H](O)[C@H](O)[C@]2(C)CC[C@@H](C(C)C)[C@@H](O)[C@@H]1O2, the IC50 [1] was ≥ 10 µg/mL and the IC50 (Caco-2) was 3700 nM.

For C=C1C[C@@H](O)/C=C(\C)CC[C@@H](C(C)C)[C@@H](O)C1, the IC50 [1] was ≥ 10 µg/mL.

In the case of C=C1C[C@@H](O)[C@H](O)/C(C)=C\C[C@@H](C(C)C)[C@@H](O)[C@@H]1O, the IC50 [1] is reported as ≥ 10 µg/mL.

In the case of CC(C)[C@@H]1CC[C@]2(C)O[C@H]2[C@H](O)C[C@]2(C)O[C@H]2[C@@H]1O, the IC50 [1] is reported as ≥ 10 µg/mL.

In the case of C/C1=C\[C@H](O)C[C@]2(C)O[C@H]2[C@H](O)[C@H](C(C)C)CC1, the IC50 [1] is reported as ≥ 10 µg/mL.
